Compound activity deposited in PubChem BioAssay by several laboratories.
KLK7 zymogen act – activates the human kallikrein-7 zymogen | purified proKLK7, EDANS-DABCYL substrate fluorescence; 100% is mature enzyme control, 0% vehicle | P49862 | 370,000 compounds, 0.9% hits | activation, % at 7 µM;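 active = activation above the mean of all tested compounds plus 3 SD, computed per campaign excluding outliers beyond control limits, cut at about 13% in these data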
PLC-gamma1 inh – inhibitors of human phospholipase C gamma1; P19174; purified PLC-gamma1, fluorogenic substrate, fluorescence; inhibition, % at 12.2 µM; 370,000 compounds, 0.84% hits; AID 720700; in the data active = inhibition above about 9.5%
NRP1-CendR mod – modulators of CendR peptide binding to human neuropilin-1 | FAM-RPARPAR peptide binding to NRP-1, fluorescence polarization | O14786 | inhibition, % at 25 µM | 360,000 compounds, 0.85% hits;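 active = inhibition or corrected inhibition above about 18%, plus a signal ratio from 0.5 to 1.5, limit read from the data, passing the limit was not always enough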
DDE Tn6 FP inh – disrupts Tn6 cyclic peptide binding to fibrin D-Dimer-E complex; P02675; Fibrin DD(E) TRITC-Tn6 fluorescence polarization displacement; inhibition, % at 8.3 µM; 370,000 compounds, 0.21% hits; AID 720509;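 active = inhibition above a per-campaign cutoff: mean of compounds within control limits plus 3 SD, cut at about 15% in these data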;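 note: 0% = median of all compound wells on the plate and 100% = blocking peptide control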
Target sequence (P02675 whole entry, looked up): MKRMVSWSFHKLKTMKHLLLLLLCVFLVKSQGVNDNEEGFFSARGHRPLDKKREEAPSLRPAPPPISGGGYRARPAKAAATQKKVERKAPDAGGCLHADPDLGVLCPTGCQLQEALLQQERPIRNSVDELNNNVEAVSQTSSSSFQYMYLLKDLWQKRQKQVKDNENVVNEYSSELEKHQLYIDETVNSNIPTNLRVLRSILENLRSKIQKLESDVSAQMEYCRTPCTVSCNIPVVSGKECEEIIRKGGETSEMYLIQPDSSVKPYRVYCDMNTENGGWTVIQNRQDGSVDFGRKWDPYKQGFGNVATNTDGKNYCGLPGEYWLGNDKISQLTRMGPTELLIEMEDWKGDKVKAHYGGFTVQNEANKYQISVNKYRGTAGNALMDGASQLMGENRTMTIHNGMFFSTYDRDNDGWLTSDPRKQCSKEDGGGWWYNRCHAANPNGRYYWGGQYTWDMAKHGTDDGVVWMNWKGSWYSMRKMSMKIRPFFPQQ
PLC-beta3 inh – PLC-beta3 (human) inhibition, primary screen; 370,000 compounds, 0.18% hits; inhibition, % at 12.2 µM; Q01970; Purified PLC-beta3, fluorogenic substrate, fluorescence;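 note: 0% = median of compound wells on plate and 100% = full blocker control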
Tn7 DDE FP – disrupts Tn7 cyclic peptide binding to fibrin D-Dimer-E complex. P02675. FP displacement of FITC-Tn7 peptide from fibrin DD(E); 0% = median of compound wells per plate. inhibition, % at 8.3 µM. 370,000 compounds, 0.13% hits. AID 720508;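 active = inhibition above the mean of compounds falling within the control limits plus 3 SD of them, cut at about 14% in these data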;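 note: 0% = plate median of compound wells and 100% = 10 µM Aha-Tn7 peptide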
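Measure: % inhibition scaled between sample-field median and high-control FP; Test system: human fibrin DD(E); Quantity: 2 µM final DD(E) protein; Doses: one dose, 8.3 µM nominal; Schedule: compound with protein 10 min, then 3 h after probe, room temperature; Detection: fluorescence polarization; Medium: Tris buffer with calcium and detergent, pH 7.8.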
PLCgamma1 ctr – inhibits human PLC-gamma1 in PLC-beta3 counter-screen; shares compounds with PLC-gamma1 inh; purified PLC-gamma1, fluorogenic substrate, fluorescence; inhibition, % at 12.3 µM; 3,300 compounds, 3.1% hits; in the data active = inhibition above about 9.5%
PLCbeta3 conf – human PLC-beta3 inhibition, confirmation; inhibition, % at 12.3 µM; purified PLC-beta3, fluorogenic substrate fluorescence; AID 743261; shares compounds with PLC-gamma1 inh; 3,300 compounds, 1% hits
Active calls of the source: *; i = inactive; . = not tested or not shown. Compounds with a hit are over-represented: about 3% of the library has one in this group of screens. Cut-off read from the data, not from the text of the source, unless noted: active = inhibition above about 11%; inactive = the rest.

SMILES	KLK7 zymogen act	PLC-gamma1 inh	NRP1-CendR mod	DDE Tn6 FP inh	PLC-beta3 inh	Tn7 DDE FP	PLCgamma1 ctr	PLCbeta3 conf
CC(=O)c1ccc(OCC(C)C)c(CC(C(N)=O)C(N)=O)c1	0	7	5	-4	12*	-3	-6	1
C[C@H](NC(=O)[C@@H]1CSC2c3ccccc3C(=O)N21)C(=O)NCCc1ccccc1 (some centres not stated)	0	1	0	3	-7	-5	.	.
COC(=O)[C@@]12CCCCC=C1N(CCc1ccc(Cl)cc1)C(=O)[C@H]2CC(=O)NCc1cccc2ccccc12	-1	-2	.	-5	-2	1	.	.
CCn1c(C)c2c([n+]1CC)CC(C)(C)CC2=O	0	1	-6	-1	76*	-11	-4	-1
CCCN1CCC(NC(=O)Nc2ccc(OC)c(OC)c2)CC1	0	10*	49*	7	6	-4	-4	-4
O=C1NC[C@@H](Cc2ccc(O)cc2)N(CCc2cc(C(F)(F)F)cc(C(F)(F)F)c2)C1=O	0	6	-6	1	11*	0	4	3
CCOc1ccc(-n2c(SCc3nc4ccccc4[nH]3)nnc2-c2cccc(Cl)c2)cc1	-1	-5	.	4	-4	7	.	.
CCO/C(C)=N/Oc1cnc2ccccc2c1	1	-11	15	7	-16	5	.	.
CC(Oc1ccc(Cl)cc1Cl)C(=O)Nc1ccc(O)cc1 (configuration not stated)	0	16*	3	-2	5	-4	-8	-6
O=C(c1ccccc1)c1ccc(-c2ccc(O)cc2)cc1	0	-63	3	-3	-87	-4	.	.
Cc1cc(C)c(C(=O)COC(=O)[C@H](C)Nc2ccc(C(F)(F)F)cc2[N+](=O)[O-])c(C)c1	0	2	-5	9	1	-1	.	.
O=S1(=O)C=CCN1Cc1cn(Cc2cccc(Cl)c2)nn1	0	-1	.	3	5	-4	.	.
Cc1cccc(C(=O)OC(C)C(=O)Nc2ccc(S(=O)(=O)N3CCCC3)cc2)c1O (configuration not stated)	0	-22	9	-8	-24	4	.	.
COc1ccc(C(=O)Nc2ccc(S(=O)(=O)Nc3ncccn3)cc2)cc1OC	0	4	3	-7	14*	-2	-9	-5
CCCn1c(SCC(=O)Nc2nc3c(s2)CCCC3)nc2c1c(=O)n(C)c(=O)n2C	0	10*	-7	-4	7	6	1	1
COc1cc(S(=O)(=O)N2CCN(c3ccccc3)CC2)ccc1Cl	-1	10*	1	-2	1	0	-7	-2
Cc1ccc2nsnc2c1S(=O)(=O)NCCc1c(C)[nH]c2ccc(F)cc12	0	10*	-6	0	8	1	-1	-3
FC(F)(F)c1ccccc1NC(=S)Nc1ccccc1	0	11*	4	-11	-5	2	-3	-2
CCOC(=O)/C(C#N)=C1/C=CN(C)C=N1	0	10*	-7	1	8	8	14*	9
COc1ccc(S[C@]2(C(=O)NC(C)C)CC(=O)N[C@@H]2c2ccc(OC)cc2)cc1	0	1	.	7	-3	1	.	.
C#CCN(C)S(=O)(=O)c1ccc(N2CCCC2)cc1Br	0	-1	.	-4	0	4	.	.
O=C(Cc1ccc(Cl)c(Cl)c1)Nc1ccc(S(=O)(=O)Nc2ccon2)cc1	-1	1	.	-1	-7	-2	.	.
O=C(CN1C(=O)NC2(CCCC2)C1=O)Nc1ccc(OC(F)(F)F)cc1	0	1	1	0	-3	-1	.	.
CCOC(=O)CSc1nnc(NC(=O)c2cccc([N+](=O)[O-])c2)s1	0	5	6	1	13*	0	-3	0
